ChEMBL document CHEMBL3351532, “In vitro antiplasmodial and cytotoxic activities of asymmetrical pyridinium derivatives” (Eur J Med Chem, 2014)

Assays:
Plasmodium falciparum = experiment: Antiplasmodial activity against Plasmodium falciparum 3D7 infected in human erythrocytes assessed as parasite growth inhibition after 72 hrs by SYBR Green I dye based fluorescence assay; type: functional, organism-based; conditions: 3D7, 72 h
How it was run: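 P. falciparum 3D7, sorbitol-synchronized, in O+ human erythrocytes at 5% hematocrit and 0.5% parasitemia. Medium: RPMI 1640 with 2% human serum, 0.5% Albumax II and 0.2% NaHCO3, at 37 °C in 5% CO2. Triplicate serial dilutions, 0.001% final DMSO, 80 nM chloroquine as positive control, 72 h. SYBR Green I lysis for 1 h in the dark (ex 485/em 530 nm). IC50 by nonlinear regression of counts against log concentration.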

[1] = Selectivity index, ratio of CC50 for rat L6 cells to IC50 for Plasmodium falciparum 3D7; type: functional
[2] = Cytotoxicity against rat L6 cells after 72 hrs by alamar blue assay; type: cell-based
How it was run: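 Rat L6 skeletal myoblasts plated at 50,000 cells/well in RPMI 1640 with L-glutamine and 10% FBS, left to adhere 3 h, then exposed to serial dilutions for 72 h. Alamar Blue added for 2 h at 37 °C, fluorescence read at ex 536/em 588 nm. TC50 taken as the concentration halving fluorescence relative to inhibitor-free wells.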

Compound	IC50 (Plasmodium falciparum) [nM]	Ratio CC50/IC50 [1]	CC50 at 72 h [2] [µg/mL]
CN(C)c1cc[n+](Cc2ccc(Cn3cnc4c(SCc5ccccc5)ncnc43)cc2)cc1	122		
CN(C)c1cc[n+](Cc2ccc(CCCCc3ccc(Cn4cnc5c(SCc6ccccc6)ncnc54)cc3)cc2)cc1	500		
CN(C)c1cc[n+](Cc2ccc(Cn3cnc(N)c4ncnc3-4)cc2)cc1	> 22700		
Nc1ncn(Cc2ccc(CCCCc3ccc(C[n+]4ccc(N5CCCC5)cc4)cc3)cc2)c2ncnc1-2	84		
CN(c1ccc(Cl)cc1)c1cc[n+](Cc2ccc(-c3ccc(C[n+]4ccc(N5CCCC5)cc4)cc3)cc2)cc1	38		
CN(C)c1cc[n+](Cc2ccc(CCc3ccc(C[n+]4ccc(N5CCCC5)cc4)cc3)cc2)cc1.[Br-].[Br-]	3	58.6	0.123
CN(C)c1cc[n+](Cc2ccc(CCCCc3ccc(Cn4cnc5c(N)ncnc54)cc3)cc2)cc1	162		
CN(C)c1cc[n+](Cc2ccc(-c3ccc(C[n+]4ccc(N(C)c5ccc(Cl)cc5)cc4)cc3)cc2)cc1.[Br-].[Br-]	7	24.4	0.122
CN(c1ccc(Cl)cc1)c1cc[n+](Cc2ccc(CCCCc3ccc(C[n+]4ccc(N5CCCC5)cc4)cc3)cc2)cc1	37		
CN(C)c1cc[n+](Cc2ccc(CCc3ccc(Cn4cnc5c(SCc6ccccc6)ncnc54)cc3)cc2)cc1	92		
Nc1ncnc2c1ncn2Cc1ccc(CCc2ccc(C[n+]3ccc(N4CCCC4)cc3)cc2)cc1	93		
Nc1ncnc2c1ncn2Cc1ccc(C[n+]2ccc(N3CCCC3)cc2)cc1	6430		
c1ccc(CSc2ncnc3c2ncn3Cc2ccc(CCc3ccc(C[n+]4ccc(N5CCCC5)cc4)cc3)cc2)cc1	149		
CN(C)c1cc[n+](Cc2ccc(-c3ccc(C[n+]4ccc(N5CCCC5)cc4)cc3)cc2)cc1.[Br-].[Br-]	3	3187.5	5.1
Nc1ncnc2c1ncn2Cc1ccc(-c2ccc(C[n+]3ccc(N4CCCC4)cc3)cc2)cc1	191		
CN(c1ccc(Cl)cc1)c1cc[n+](Cc2ccc(C[n+]3ccc(N4CCCC4)cc3)cc2)cc1	92		
CN(C)c1cc[n+](Cc2ccc(-c3ccc(Cn4cnc5c(SCc6ccccc6)ncnc54)cc3)cc2)cc1	3220		

Compound	IC50 (Plasmodium falciparum) [nM]	Ratio CC50/IC50 [1]	CC50 at 72 h [2] [µg/mL]
CN(C)c1cc[n+](Cc2ccc(CCCCc3ccc(Cn4cnc(N)c5ncnc4-5)cc3)cc2)cc1	930		
c1ccc(CSc2ncnc3c2ncn3Cc2ccc(C[n+]3ccc(N4CCCC4)cc3)cc2)cc1	411		
Nc1ncnc2c1ncn2Cc1ccc(CCCCc2ccc(C[n+]3ccc(N4CCCC4)cc3)cc2)cc1	460		
CN(C)c1cc[n+](Cc2ccc(CCc3ccc(Cn4cnc5c(N)ncnc54)cc3)cc2)cc1	191		
CN(C)c1cc[n+](Cc2ccc(C[n+]3ccc(N(C)c4ccc(Cl)cc4)cc3)cc2)cc1	66		
c1ccc(CSc2ncnc3c2ncn3Cc2ccc(-c3ccc(C[n+]4ccc(N5CCCC5)cc4)cc3)cc2)cc1	119		
CN(C)c1cc[n+](Cc2ccc(-c3ccc(Cn4cnc5c(N)ncnc54)cc3)cc2)cc1	4840		
CN(c1ccc(Cl)cc1)c1cc[n+](Cc2ccc(CCc3ccc(C[n+]4ccc(N5CCCC5)cc4)cc3)cc2)cc1	31		
CN(C)c1cc[n+](Cc2ccc(Cn3cnc4c(N)ncnc43)cc2)cc1	14300		
CN(C)c1cc[n+](Cc2ccc(CCCCc3ccc(C[n+]4ccc(N(C)c5ccc(Cl)cc5)cc4)cc3)cc2)cc1	45		
CN(C)c1cc[n+](Cc2ccc(CCc3ccc(C[n+]4ccc(N(C)c5ccc(Cl)cc5)cc4)cc3)cc2)cc1.[Br-].[Br-]	5	28.6	0.1
CN(C)c1cc[n+](Cc2ccc(-c3ccc(Cn4cnc(N)c5ncnc4-5)cc3)cc2)cc1	949		
CN(C)c1cc[n+](Cc2ccc(CCCCc3ccc(C[n+]4ccc(N5CCCC5)cc4)cc3)cc2)cc1.[Br-].[Br-]	2	8.6	0.012
CN(C)c1cc[n+](Cc2ccc(C[n+]3ccc(N4CCCC4)cc3)cc2)cc1	94		
c1ccc(CSc2ncnc3c2ncn3Cc2ccc(CCCCc3ccc(C[n+]4ccc(N5CCCC5)cc4)cc3)cc2)cc1	54		
Nc1ncn(Cc2ccc(CCc3ccc(C[n+]4ccc(N5CCCC5)cc4)cc3)cc2)c2ncnc1-2	210		
